Results as given in ChEMBL document CHEMBL3870321, “Substituted 4-morpholine N-arylsulfonamides as γ-secretase inhibitors” (Eur J Med Chem, 2016).
pIC50: −log10 of the molar value.

How the values were obtained:
Cytochrome P450 3A4 [1] = target: T1, Cytochrome P450 3A4 (Homo sapiens, UniProt P08684); assay: Inhibition of recombinant human CYP3A4 expressed in baculovirus infected insect cells preincubated for 30 mins using fluorescent substrate; assay type: ADME
Cytochrome P450 3A4 [2] = target: T1, Cytochrome P450 3A4; assay: Inhibition of recombinant human CYP3A4 expressed in baculovirus infected insect cells using fluorescent substrate; assay type: ADME
[3] = Inhibition of gamma-secretase in HEK293 cells expressing human APP Swedish/London mutant assessed as reduction in amyloid beta 40 level after 5 hrs by sandwich immunoassay; assay type: cell-based; settings: HEK293, 5 h
How it was run: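 HEK293 cells stably transfected with human APP cDNA carrying Swedish and London mutations were exposed to inhibitor for 5 h. Aβ40 in conditioned medium was measured by MSD sandwich immunoassay (TAG-G2-10/biotin-4G8). IC50 came from a four-parameter variable-slope nonlinear fit, with duplicate or triplicate measurements per experiment.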

[4] = AUC (0 to 6 hrs) in Sprague-Dawley rat at 30 mg/kg, po by LC-MS/MS analysis; assay type: ADME, organism-based; design: dose 30 mg/kg, time < 6 hr, route oral; settings: in vivo
How it was run: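 Two fasted male Sprague-Dawley rats per compound, femoral-artery cannulated, were dosed orally in 0.5% methylcellulose. Serial heparinized blood was taken at 0.5, 1, 2, 3, 4 and 6 h, and plasma was stored at -20 °C. Compound levels were measured by LC-MS/MS using compound-specific SRM transitions from [MH]+, and AUC was taken over 0–6 h.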

Cytochrome P450 3A4 [5] = target: T1, Cytochrome P450 3A4; assay: Inhibition of CYP3A4 (unknown origin); assay type: ADME
How it was run: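 Recombinant CYP3A4 was co-incubated with compound, and fluorescent product formed from a […] coumarin or fluorescein substrate was read out. Values are means of two experiments.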

Cytochrome P450 3A4 [6] = target: T1, Cytochrome P450 3A4; assay: Inhibition of CYP3A4 (unknown origin) preincubated with enzyme; assay type: ADME
How it was run: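 Recombinant CYP3A4 was pre-incubated with compound, and data were collected 30 min after the compound was combined with enzyme. Read-out was fluorescent product formed from a […] substrate. Values are means of two experiments.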

[7] = Inhibition of gamma-secretase in HEK293 cells expressing APP London mutant assessed as reduction in amyloid beta 40 level after 5 hrs by immunoassay; settings: Homo sapiens, HEK293, 5 h
Mus musculus = assay: In vivo inhibition of gamma-secretase in CRND8 transgenic mouse model of Alzheimers disease expressing APP Swedish/Indiana familial mutant assessed as reduction in amyloid beta 40 level in plasma at 30 mg/kg administered as single dose via oral gavage after 3 hrs by sandwich immunoassay; assay type: functional
How it was run: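 Transgenic CRND8 mice (5–7 weeks, male and female, counterbalanced, singly housed) received a single oral gavage dose in 20% hydroxypropyl-β-cyclodextrin. Mice were killed by CO2 at 3 h, and EDTA plasma was collected from the posterior vena cava. Plasma Aβ40 was quantified by MSD sandwich immunoassay (biotin-4G8/S-tag G2-10) and compared with a vehicle-only group.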

T1 sequence (P08684 whole entry): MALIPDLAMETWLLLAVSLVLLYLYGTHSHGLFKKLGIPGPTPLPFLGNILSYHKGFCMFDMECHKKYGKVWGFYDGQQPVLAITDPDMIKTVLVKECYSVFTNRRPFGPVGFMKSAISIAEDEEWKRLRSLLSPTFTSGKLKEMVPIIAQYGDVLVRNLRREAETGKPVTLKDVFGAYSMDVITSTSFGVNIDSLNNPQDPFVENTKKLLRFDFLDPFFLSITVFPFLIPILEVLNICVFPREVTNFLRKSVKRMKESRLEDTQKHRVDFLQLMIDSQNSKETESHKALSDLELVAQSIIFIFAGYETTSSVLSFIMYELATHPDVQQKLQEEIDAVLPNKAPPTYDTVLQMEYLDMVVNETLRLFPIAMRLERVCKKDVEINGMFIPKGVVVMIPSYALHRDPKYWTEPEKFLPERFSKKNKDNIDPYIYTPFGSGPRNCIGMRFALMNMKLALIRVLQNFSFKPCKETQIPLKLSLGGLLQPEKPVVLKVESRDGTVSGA

| Structure (SMILES) | pIC50 (Cytochrome P450 3A4 [1]) | pIC50 (Cytochrome P450 3A4 [2]) | pIC50 [3] | AUC(0-t) at 6 h [4] [ng·h/mL] | IC50 (Cytochrome P450 3A4 [5]) [µM] | IC50 (Cytochrome P450 3A4 [6]) [µM] | pIC50 [7] | inhibition in vivo at 30 mg/kg (Mus musculus) [%] |
| --- | --- | --- | --- | --- | --- | --- | --- | --- |
| O=C(C(O)C1([C@H]2COC[C@@H](C3CC3)N2S(=O)(=O)c2ccc(Cl)cc2)CC1)N1C2CCC1CC(N1CCCCC1)C2 (stereo not given in full) | < 4.52 | < 4.52 | 7.62 | 267 |  |  |  |  |
| O=C(CC1([C@H]2CO[C@H]3CCC[C@H]3N2S(=O)(=O)c2ccc(Cl)cc2)CC1)N1CC[C@@H](O)C1 | < 4.52 | < 4.52 | 7.80 |  |  |  |  |  |
| O=C(C(O)C1([C@H]2COC[C@@H](C3CC3)N2S(=O)(=O)c2ccc(Cl)cc2)CC1)N1CC2CCC(C1)N2 (stereo not given in full) | 5.05 | < 4.52 | 8.00 | 254 |  |  |  |  |
| O=C(CC1([C@H]2COC[C@@H](C3CC3)N2S(=O)(=O)c2ccc(Cl)cc2)CC1)N1CC2CCC(C1)N2 |  |  | 8.46 | 1160 |  |  |  |  |
| O=S(=O)(c1ccc(Cl)cc1)N1[C@@H](CO)CCC[C@H]1c1cccc(F)c1 |  |  |  |  | 13.9 | 30 | 6.17 |  |
| O=C(CC1([C@H]2COC[C@@H](C3CC3)N2S(=O)(=O)c2ccc(Cl)cc2)CC1)N1CC2CCC(C1)N2CCO | > 6.40 | < 4.52 | 8.22 | 2730 |  |  |  |  |
| O=C(CC1([C@H]2CO[C@H]3CCC[C@H]3N2S(=O)(=O)c2ccc(Cl)cc2)CC1)N1CCC(N2CCCCC2)CC1 | 5.10 | 4.68 | 8.77 |  |  |  |  |  |
| O=S(=O)(c1ccc(Cl)cc1)N1[C@H](c2cccc(F)c2)CCC[C@@H]1C1(O)CC1 |  |  |  |  | < 0.9 | < 0.5 | 6.50 |  |
| O=C(CC1([C@H]2COC[C@@H](C3CC3)N2S(=O)(=O)c2ccc(Cl)cc2)CC1)N1C2CCC1CC(N1CCCCC1)C2 (stereo not given in full) | 5.70 | < 4.52 | 7.92 | 1290 |  |  |  |  |
| CC(=O)N1C2CCC1CN(C(=O)CC1([C@H]3COC[C@@H](C4CC4)N3S(=O)(=O)c3ccc(Cl)cc3)CC1)C2 | 5.37 | 4.52 | 7.74 |  |  |  |  |  |

Second part, led by results:

| pIC50 (Cytochrome P450 3A4 [1]) | pIC50 (Cytochrome P450 3A4 [2]) | pIC50 [3] | AUC(0-t) at 6 h [4] [ng·h/mL] | IC50 (Cytochrome P450 3A4 [5]) [µM] | IC50 (Cytochrome P450 3A4 [6]) [µM] | pIC50 [7] | Structure (SMILES) | inhibition in vivo at 30 mg/kg (Mus musculus) [%] |
| --- | --- | --- | --- | --- | --- | --- | --- | --- |
| 4.77 | 4.52 | 7.17 | 3160 |  |  |  | CC(=O)N1CCN(C(=O)CC2([C@H]3COC[C@@H](C4CC4)N3S(=O)(=O)c3ccc(F)cc3)CC2)CC1 |  |
| 5.66 | < 4.52 | 7.85 |  |  |  |  | C[C@H]1CN(C(C)(C)CO)CCN1C(=O)CC1([C@H]2COC[C@@H](C3CC3)N2S(=O)(=O)c2ccc(F)cc2)CC1 |  |
| 5.82 | < 4.52 | 7.52 | 575 |  |  |  | O=C(CC1([C@H]2COC[C@@H](C3CC3)N2S(=O)(=O)c2ccc(F)cc2)CC1)N1CCC(N2CCCCC2)CC1 |  |
| 5.16 | < 4.52 | 7.49 | 1970 |  |  |  | O=C(CC1([C@H]2COC[C@@H](C3CC3)N2S(=O)(=O)c2ccc(F)cc2)CC1)N1CCN(CCO)CC1 |  |
| 4.52 | 4.52 | 8.74 | 36 |  |  |  | O=C(CC1([C@H]2CO[C@H]3CCC[C@H]3N2S(=O)(=O)c2ccc(Cl)cc2)CC1)N1CCC(CO)CC1 |  |
| 5.72 | < 4.52 | 8.23 | 464 |  |  |  | CC(C)(CO)N1CCN(C(=O)CC2([C@H]3COC[C@@H](C4CC4)N3S(=O)(=O)c3ccc(Cl)cc3)CC2)CC1 | 89 |
| 4.52 | 4.52 | 7.74 |  |  |  |  | O=C(CC1([C@H]2CO[C@H]3CCC[C@H]3N2S(=O)(=O)c2ccc(Cl)cc2)CC1)N1CC[C@@H](CO)C1 |  |
